Source: ChEMBL document CHEMBL3232844, “Synthesis and structure activity relationships of schweinfurthin indoles” (2014)

Tests used:
Assay type in all cases: functional
HCC 2998 = experiment: Cytotoxicity against human HCC2998 cells
Procedure, shortened: (§1)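 Tested in a 60-cell-line human tumor panel screen; the read-out is growth inhibition, reported as GI50 for each cell line.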

SK-OV-3 = experiment: Cytotoxicity against human SKOV3 cells; procedure, shortened: as §1
M14 = experiment: Cytotoxicity against human M14 cells; procedure, shortened: as §1
A498 = experiment: Cytotoxicity against human A498 cells; procedure, shortened: as §1
LOX IMVI = experiment: Cytotoxicity against human LOXIMVI cells; procedure, shortened: as §1
[1] = Cytotoxicity against human UO31 cells
Procedure, shortened: (§2)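 Cell line run as part of the 60-cell-line screening panel; growth inhibition was reported as a GI50 for each line.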

[2] = Cytotoxicity against human OVCAR4 cells; procedure, shortened: as §1
[3] = Cytotoxicity against human UACC257 cells; procedure, shortened: as §2
CCRF-CEM = experiment: Cytotoxicity against human CCRF-CEM cells
CAKI-1 = experiment: Cytotoxicity against human Caki1 cells; procedure, shortened: as §1
SNB-19 = experiment: Cytotoxicity against human SNB19 cells; procedure, shortened: as §1
DU-145 = experiment: Cytotoxicity against human DU145 cells; procedure, shortened: as §1
MDA-MB-435 = experiment: Cytotoxicity against human MDA-MB-435 cells; procedure, shortened: as §1
SN12C = experiment: Cytotoxicity against human SN12C cells; procedure, shortened: as §1
TK-10 = experiment: Cytotoxicity against human TK10 cells; procedure, shortened: as §2
COLO 205 = experiment: Cytotoxicity against human COLO205 cells; procedure, shortened: as §1
MDA-MB-468 = experiment: Cytotoxicity against human MDA-MB-468 cells; procedure, shortened: as §1
786-0 = experiment: Cytotoxicity against human 786-0 cells; procedure, shortened: as §1
SF-268 = experiment: Cytotoxicity against human SF268 cells; procedure, shortened: as §1
SF-539 = experiment: Cytotoxicity against human SF539 cells; procedure, shortened: as §1
SK-MEL-2 = experiment: Cytotoxicity against human SK-MEL-2 cells; procedure, shortened: as §1
[4] = Cytotoxicity against human NCI-ADR-RES cells; procedure, shortened: as §1
SF-295 = experiment: Cytotoxicity against human SF295 cells; procedure, shortened: as §1
HOP-62 = experiment: Cytotoxicity against human HOP62 cells; procedure, shortened: as §1
BT-549 = experiment: Cytotoxicity against human BT549 cells; procedure, shortened: as §1
[5] = Cytotoxicity against human HCT15 cells; procedure, shortened: as §1
SNB-75 = experiment: Cytotoxicity against human SNB75 cells; procedure, shortened: as §2
[6] = Cytotoxicity against human OVCAR8 cells; procedure, shortened: as §1
NCI-H322M = experiment: Cytotoxicity against human NCI-H322M cells; procedure, shortened: as §1
[7] = Cytotoxicity against human UACC62 cells; procedure, shortened: as §2
KM12 = experiment: Cytotoxicity against human KM12 cells; procedure, shortened: as §1
NCI-H23 = experiment: Cytotoxicity against human NCI-H23 cells; procedure, shortened: as §1
MDA-MB-231 = experiment: Cytotoxicity against human MDA-MB-231 cells; procedure, shortened: as §1
NCI-H226 = experiment: Cytotoxicity against human NCI-H226 cells; procedure, shortened: as §1
K562 = experiment: Cytotoxicity against human K562 cells; procedure, shortened: as §1
ACHN = experiment: Cytotoxicity against human ACHN cells; procedure, shortened: as §1
SR = experiment: Cytotoxicity against human SR cells; procedure, shortened: as §2
A549 = experiment: Cytotoxicity against human A549 cells; procedure, shortened: as §1
HCT-116 = experiment: Cytotoxicity against human HCT116 cells; procedure, shortened: as §1
HT-29 = experiment: Cytotoxicity against human HT-29 cells; procedure, shortened: as §1
HL-60(TB) = experiment: Cytotoxicity against human HL-60(TB) cells
Procedure, shortened: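 Tested within the NCI 60-cell-line screen, with GI50 as the read-out. Values are the average of two independent experiments. The lowest concentration tested was 10 nM.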

RXF 393 = experiment: Cytotoxicity against human RXF393 cells; procedure, shortened: as §1
IGROV-1 = experiment: Cytotoxicity against human IGROV1 cells; procedure, shortened: as §1
[8] = read-out: pLC50 (the source's name) (converted)

COc1cc(/C=C/c2cc(OC)c3cc[nH]c3c2)cc2c1O[C@]1(C)CC[C@@H](O)C(C)(C)[C@H]1C2
GI50 (HCC 2998): 2240 nM
CC50 (HCC 2998; [8]): 49 µM
TGI (HCC 2998; read-out: pTGI (converted)): 11.2 µM
GI50 (SK-OV-3): 339 nM
TGI (SK-OV-3; read-out: pTGI (converted)): 1290 nM
GI50 (M14): 174 nM
CC50 (M14; [8]): 741 nM
TGI (M14; read-out: pTGI (converted)): 355 nM
GI50 (A498): 245 nM
TGI (A498; read-out: pTGI (converted)): 813 nM
GI50 (LOX IMVI): 389 nM
CC50 (LOX IMVI; [8]): 4.47 µM
TGI (LOX IMVI; read-out: pTGI (converted)): 1480 nM
GI50 ([1]; UO-31): 186 nM
LC50 ([1]; UO-31): > 100 µM
TGI ([1]; UO-31, read-out: pTGI (converted)): 977 nM
GI50 ([2]; OVCAR-4): 871 nM
CC50 ([2]; OVCAR-4, read-out: pLC50 (the source's name) (converted)): > 100 µM
TGI ([2]; OVCAR-4, read-out: pTGI (converted)): 26.9 µM
GI50 ([3]; UACC-257): 295 nM
TGI ([3]; UACC-257, read-out: pTGI (converted)): 759 nM
GI50 (CCRF-CEM): 151 nM
CC50 (CCRF-CEM; [8]): > 100 µM
GI50 (CAKI-1): 79.4 nM
LC50 (CAKI-1): 851 nM
TGI (CAKI-1; read-out: pTGI (converted)): 269 nM
GI50 (SNB-19): 676 nM
CC50 (SNB-19; [8]): > 100 µM
TGI (SNB-19; read-out: pTGI (converted)): 7.08 µM
GI50 (DU-145): 1070 nM
LC50 (50% lethal concentration) (DU-145): > 100 µM
TGI (DU-145; read-out: pTGI (converted)): 4.37 µM
GI50 (MDA-MB-435): 355 nM
CC50 (MDA-MB-435; [8]): > 100 µM
TGI (MDA-MB-435; read-out: pTGI (converted)): 2570 nM
GI50 (SN12C): 6.17 µM
LC50 (SN12C): > 100 µM
TGI (SN12C; read-out: pTGI (converted)): 51.3 µM
GI50 (TK-10): 1550 nM
LC50 (TK-10): > 100 µM
TGI (TK-10; read-out: pTGI (converted)): 11 µM
GI50 (COLO 205): 219 nM
CC50 (COLO 205; [8]): 891 nM
TGI (COLO 205; read-out: pTGI (converted)): 447 nM
GI50 (MDA-MB-468): 631 nM
LC50 (MDA-MB-468): > 100 µM
TGI (MDA-MB-468; read-out: pTGI (converted)): 4.47 µM
GI50 (786-0): 72.4 nM
LC50 (concentration killing 50% of cells) (786-0): 3.02 µM
TGI (786-0; read-out: pTGI (converted)): 468 nM
GI50 (SF-268): 282 nM
CC50 (SF-268; [8]): 10 µM
TGI (SF-268; read-out: pTGI (converted)): 10.2 µM
GI50 (SF-539): 141 nM
CC50 (SF-539; [8]): 3.09 µM
TGI (SF-539; read-out: pTGI (converted)): 468 nM
GI50 (SK-MEL-2): 309 nM
CC50 (SK-MEL-2; [8]): > 100 µM
TGI (SK-MEL-2; read-out: pTGI (converted)): 1740 nM
GI50 [4]: 2090 nM
CC50 [4, 8]: > 100 µM
TGI ([4]; read-out: pTGI (converted)): 20 µM
GI50 (SF-295; read-out: GI50): 55 nM
GI50 (SF-295; read-out: pGI50 (converted)): 55 nM
CC50 (SF-295; [8]): 794 nM
TGI (SF-295; read-out: pTGI (converted)): 224 nM
GI50 (HOP-62): 501 nM
CC50 (HOP-62; [8]): 9.55 µM
TGI (HOP-62; read-out: pTGI (converted)): 2400 nM
GI50 (BT-549): 229 nM
CC50 (BT-549; [8]): > 100 µM
TGI (BT-549; read-out: pTGI (converted)): 3.09 µM
GI50 ([5]; HCT-15): 398 nM
CC50 ([5]; HCT-15, read-out: pLC50 (the source's name) (converted)): > 100 µM
TGI ([5]; HCT-15, read-out: pTGI (converted)): 7.94 µM
GI50 (SNB-75): 93.3 nM
TGI (SNB-75; read-out: pTGI (converted)): 468 nM
GI50 ([6]; OVCAR-8): 3.63 µM
CC50 ([6]; OVCAR-8, read-out: pLC50 (the source's name) (converted)): > 100 µM
TGI ([6]; OVCAR-8, read-out: pTGI (converted)): 25.1 µM
GI50 (NCI-H322M): 3.55 µM
CC50 (NCI-H322M; [8]): > 100 µM
TGI (NCI-H322M; read-out: pTGI (converted)): 37.2 µM
GI50 ([7]; UACC-62): 162 nM
CC50 ([7]; UACC-62, read-out: pLC50 (the source's name) (converted)): 955 nM
TGI ([7]; UACC-62, read-out: pTGI (converted)): 398 nM
GI50 (KM12): 191 nM
CC50 (KM12; [8]): 3.63 µM
TGI (KM12; read-out: pTGI (converted)): 468 nM
GI50 (NCI-H23): 692 nM
CC50 (NCI-H23; [8]): > 100 µM
TGI (NCI-H23; read-out: pTGI (converted)): 3.39 µM
GI50 (MDA-MB-231): 851 nM
LC50 (MDA-MB-231): > 100 µM
TGI (MDA-MB-231; read-out: pTGI (converted)): 4.57 µM
GI50 (NCI-H226): 1740 nM
CC50 (NCI-H226; [8]): 58.9 µM
TGI (NCI-H226; read-out: pTGI (converted)): 7.08 µM
GI50 (K562): 324 nM
CC50 (K562; [8]): > 100 µM
TGI (K562; read-out: pTGI (converted)): 1380 nM
GI50 (ACHN): 575 nM
LC50 (concentration killing 50% of cells) (ACHN): > 100 µM
TGI (ACHN; read-out: pTGI (converted)): 6.92 µM
GI50 (SR): 302 nM
CC50 (SR; [8]): > 100 µM
TGI (SR; read-out: pTGI (converted)): 5.62 µM
GI50 (A549): 871 nM
CC50 (A549; [8]): > 100 µM
TGI (A549; read-out: pTGI (converted)): 17.8 µM
GI50 (HCT-116): 537 nM
CC50 (HCT-116; [8]): 6.03 µM
TGI (HCT-116; read-out: pTGI (converted)): 2040 nM
GI50 (HT-29): 288 nM
CC50 (HT-29; [8]): > 100 µM
TGI (HT-29; read-out: pTGI (converted)): 1780 nM
GI50 (HL-60(TB)): 138 nM
CC50 (HL-60(TB); [8]): > 100 µM
TGI (HL-60(TB); read-out: pTGI (converted)): 1320 nM
GI50 (RXF 393): 24 nM
LC50 (RXF 393): 316 nM
TGI (RXF 393; read-out: pTGI (converted)): 60.3 nM
GI50 (IGROV-1): 977 nM
CC50 (IGROV-1; [8]): > 100 µM
TGI (IGROV-1; read-out: pTGI (converted)): 13.5 µM
